The source of these data is ChEMBL document CHEMBL4513216, “Probing the Open Global Health Chemical Diversity Library for Multistage-Active Starting Points for Next-Generation Antimalarials” (ACS Infect Dis, 2020).

The nature of the data set: Toxicity liver stage against HepG2, at 10uM. Format: cell-based. On the set-up: test concentration 10 uM, cell line HepG2-A16-CD81EGFP. The settings on record: human, HepG2-A16-CD81EGFP cells; read-out: INHIBITION
The method in brief:
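Uninfected HepG2-A16-CD81EGFP cells, 3 × 10^3 per well, 1536-well, plated on prespotted compound at 10 μM final, parasite-free screening media added to match infected plates; puromycin 10 μM positive, DMSO 0.5% negative; run in parallel with 48 h PbLuc assay at 37 °C, 5% CO2; viability by CellTiter-Glo luminescence, normalized to controls.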
Consider `COCCN(CCOC)Cc1c(C)nc2ccccc2c1O`, for which the cytotoxicity at 10 µM stood at 2.08%.

Turning to `CC(C)(O)c1cc(CC2(NCc3ccccc3Cl)COC2)no1`, the cytotoxicity at 10 µM was found to be 2.63%. As for `CN1CCN(C(=O)c2cc3occc3n2Cc2ccccc2F)CC1`, the figure is 1.14%; as for `COC(=O)c1ccc(C2SCC(=O)Nc3c2cnn3C2CCCC2)cc1` (stereo unspecified), 1.9%.

With `Cc1cnc2n(c1=O)C(CC(=O)NCc1ccccc1Cl)CS2` (stereo unspecified), the cytotoxicity at 10 µM was -7.86%. Turning to `COc1ccc(C(=O)NCC(c2cccn2C)N2CCN(C)CC2)cc1` (stereo unspecified), the cytotoxicity at 10 µM was determined as 8.19%. With `O=C(O)c1ncccc1N1CCCCC1`, the cytotoxicity at 10 µM turned out to be 4.19%. Regarding `CC(C)N(C)[C@@H]1CCN(Cc2ccco2)[C@H]1Cc1ccccc1`, the cytotoxicity at 10 µM was -7.92%. With `Cc1occc1C(=O)N1C[C@@H]2CN(S(C)(=O)=O)CCO[C@@H]2C1`, the cytotoxicity at 10 µM was -2.63%. Then `CC(C)CCN1C2(CCN(C(=O)C3(C)CC3)C2)c2ccccc2S1(=O)=O` (stereo unspecified), with -7.42%; and `COCCNC(=O)c1cc2c(s1)CCN2S(C)(=O)=O`, with -5.05%.

As for `Cc1c(C)n(CC(O)CN2CCC(O)CC2)c2c(Cl)cccc12` (stereo unspecified), the cytotoxicity at 10 µM was -13.9%. Then `O=C(NCC1CC1)C1=NOC2(CCN(Cc3ccc4c(c3)OCO4)C2)C1` (stereo unspecified), with -12.1%; and `CN1C(=O)C(c2cccnc2)CC12CCN(C(=O)c1cccn1C)CC2` (stereo unspecified), with -16.4%. Regarding `Cc1noc([C@@H]2C[C@H]3OCC[C@H]3N(S(C)(=O)=O)C2)n1`, the cytotoxicity at 10 µM is -9.67%.

Take `CC(C)CNC(=O)c1nn(C)c(NC(=O)Cc2ccccc2)c1F`: the cytotoxicity at 10 µM was -3.22%.

Turning to `CCn1cc(NC(=O)C(C)n2ncc(Cl)c2C)c(C(=O)OC)n1` (stereo unspecified), the cytotoxicity at 10 µM came out at 7.19%. As for `Cc1cc(O)n(-c2ccc3nnc(C)n3n2)n1`, the cytotoxicity at 10 µM turned out to be 9.24%. Turning to `CC(=O)N[C@H]1CCO[C@@H](c2cccc(NC(=O)c3cccc(F)c3)c2)C1`, the cytotoxicity at 10 µM was determined as 8.75%. For the compound `Cc1ccccc1S(=O)(=O)N[C@@H]1CC[C@@H](N2CCNC(=O)C2)[C@@H]1O`, the cytotoxicity at 10 µM stood at 4.29%. Then `CC(C)N1CCCC1c1cc(CCO)[nH]n1` (stereo unspecified), with 0.895%. Then `CN(Cc1nnc(C2CC2)o1)Cc1ccccc1-c1ccccc1`, with 4.59%. Then `Cc1ccc(S(=O)(=O)N[C@H](CO)C(C)C)cc1N(C)C`, with -5.53%; and `NC(=O)CNC(c1ccccc1)c1ccccc1`, with -10.5%; and `Cc1cc(NC(=O)CNC2CCc3ncnn3C2)on1` (stereo unspecified), with 6.47%. With `CNC(=O)N1CCOC(C)(c2cnn(C)c2)C1` (stereo unspecified), the cytotoxicity at 10 µM is -0.717%. On to `Cc1nnc(N2CCc3cnc(C(C)C)nc3C2)c(C#N)c1C`, for which the cytotoxicity at 10 µM was -143%.

For `CCCNC(=O)CCC(=O)Nc1cc2sc(C)nc2cc1OC`, the cytotoxicity at 10 µM amounted to 4.55%. As for `Cc1sc(-c2ccco2)nc1C(=O)N(CC1CCOC1)C1CC1` (stereo unspecified), the figure is 0.714%. For `COc1ccc(OC)c(CCC(=O)Nc2cc(C)n[nH]2)c1`, the cytotoxicity at 10 µM turned out to be 7.3%.

As to `CC(NCc1ccccc1CN1CCCC1=O)c1ccc(C#N)cc1` (stereo unspecified), the cytotoxicity at 10 µM was determined as 3.09%. As for `O=C(NCCCN1CCC(OC2CCCCC2)CC1)C1CCCC1`, the figure is 2.24%; as for `Cc1ccc(CN2CCOC(C)(c3cnn(C)c3)C2)cc1` (stereo unspecified), -4.16%. As for `N#Cc1ccc(SCCOCCO)c(Cl)c1`, the figure is 2.68%; as for `CCOc1ccnc(N2CCN(CCOC)CC2)n1`, 4.49%. Turning to `CN1CCN(CC(NCc2cccc(O)c2)c2ccccc2)CC1` (stereo unspecified), the cytotoxicity at 10 µM was -3.89%. As for `Cc1cc(C)n(-c2cncc(NCCC(=O)NC(C)C)n2)n1`, the figure is 1.06%; as for `c1nc(N2CCCCC2Cn2cncn2)c2sccc2n1` (stereo unspecified), 9.43%; as for `COCCn1nc(C(=O)N(C)Cc2cccnc2)ccc1=O`, -144%. As for `Cc1cc(N)nc(SC2CCN(c3ccccc3)C2=O)n1` (stereo unspecified), the cytotoxicity at 10 µM is -0.572%. Then `Cc1ccc2c(c1)CCCN2C(=O)c1cncc(Br)c1`, with -8.79%; and `N#Cc1c(Cl)nsc1N1CCN(CC2CCCCC2)CC1`, with -8.67%; and `O=C(Cn1cc(-n2cccc2)cn1)NCC(F)(F)F`, with 16%.

In the case of `COc1ccc(-c2nc(C3(NC(=O)OC(C)(C)C)CCC3)no2)cn1`, the cytotoxicity at 10 µM was found to be 12.5%. For `CC(=O)N1CC[C@@H]2O[C@@H](COCc3csc(C)n3)CC[C@@H]21`, the cytotoxicity at 10 µM is -71.7%. On to `Cc1noc([C@H]2C[C@H]3OCC[C@H]3N(Cc3ccncc3)C2)n1`, for which the cytotoxicity at 10 µM is -74.7%. Then `CNC(=O)[C@@]12CCO[C@@H]1CCN(S(=O)(=O)c1ccccc1C)C2`, with -72.8%; and `CC(=O)N1CCC2(CCN(C(=O)c3ccc(F)c(C(F)(F)F)c3)CC2)C1`, with -80.4%. As for `c1cnc(OCc2nnc3n2CCN(CC2CCOCC2)C3)nc1`, the figure is 4.95%. Turning to `Cc1ccc(N2CCC3(CCN(C(=O)c4ccsc4)CC3)C2)nn1`, the cytotoxicity at 10 µM worked out at 4%. Then `CNC(=O)CC1CC2(CCN(S(C)(=O)=O)CC2)c2ccccc21` (stereo unspecified), with 5.75%. Then `CCn1ccnc1C1CCN(C(=O)C(O)c2ccc(Cl)cc2)CC1` (stereo unspecified), with -0.65%; and `Cn1nccc1C(=O)N1CCCC1c1ccc(C(=O)N2CCOCC2)s1` (stereo unspecified), with -145%. As for `CC(C)CN1CC2(CCN(C(=O)C(O)c3ccccc3Cl)CC2)CC1=O` (stereo unspecified), the figure is 6.89%; as for `COc1ccc(-c2cc(C3CCOC3)c(C#N)c(N)n2)cn1` (stereo unspecified), 10.2%. In the case of `Cc1c(CNCCCOc2cccnc2)c2ccccc2n1CC(N)=O`, the cytotoxicity at 10 µM was -145%. Then `O=c1[nH]c2cc3c(cc2cc1CN1CCCC1c1ccccn1)OCO3` (stereo unspecified), with -4.5%; and `CCOCC(=O)N1Cc2cnc(-c3ccccc3)nc2C1`, with -1.08%. On to `CN(CCC1CCCCO1)c1nncc(-c2ccccc2)n1` (stereo unspecified), for which the cytotoxicity at 10 µM amounted to 1.37%. As for `Cc1nc(CN2CCN(C(=O)C(c3ccccc3C)N(C)C)CC2)no1` (stereo unspecified), the cytotoxicity at 10 µM was determined as 1.06%. Turning to `O=C1OCCN1CCNC(=O)C1(N2CCCCC2)Cc2ccccc2C1`, the cytotoxicity at 10 µM was -6.77%.

Consider `CCCc1cc(C(=O)N2C[C@H]3CC=C(C)C[C@H]3C2)ccn1`, for which the cytotoxicity at 10 µM is 0.782%. As to `Cc1nccnc1-n1c(COCC(=O)O)nc2c(C)cccc21`, the cytotoxicity at 10 µM was -6.29%. Then `CCCN1CCN(Cc2cc3cc(OCC)ccc3[nH]c2=O)CC1`, with -9.91%. Take `CCOCCn1c(=O)n(CCC=C(C)C)c2cc(C(=O)O)cnc21`: the cytotoxicity at 10 µM is -2.85%. In the case of `CC(C)N1CCCC2(CCN(C(=O)CCCn3ccnc3)C2)C1=O` (stereo unspecified), the cytotoxicity at 10 µM is -6.43%. Take `Cc1[nH]c(=O)[nH]c(=O)c1CN1CCCC(CCc2c(F)cccc2F)C1` (stereo unspecified): the cytotoxicity at 10 µM was -7.32%. In the case of `CNC(=O)c1cccc(CNC(=O)C2CC(=O)N(CCN(C)C)C2)c1` (stereo unspecified), the cytotoxicity at 10 µM was determined as 1.01%. As for `COc1ccc2c(c1)CCN(CCC(=O)NC1CCCCC1)CC2`, the figure is -11.4%; as for `CN(C)c1nc2c(c(=O)[nH]1)CCN(C(=O)c1cccc3nccnc13)C2`, -10.7%. `CNc1cncc(C2CCCN2C(=O)c2ccc3oc(C)cc3c2)n1` (stereo unspecified): the cytotoxicity at 10 µM is 4.52%.

Turning to `O=C(Nc1ccc(CCN2CCOCC2)cc1)C1CC1`, the cytotoxicity at 10 µM is -10.9%.

For `CS(=O)(=O)NCCC(=O)Nc1cnn(-c2ccccc2Cl)c1`, the cytotoxicity at 10 µM is -0.0414%.

On to `O=C(CN1CCCC1c1noc(C2CC2)n1)NCCc1ccsc1` (stereo unspecified), for which the cytotoxicity at 10 µM amounted to 2.82%. Then `CC(C)c1nnc2n1CCN(C(=O)c1cc(Cl)c[nH]1)C2`, with -11.4%; and `Cc1ccc(C(=O)N2CCCN(Cc3cccs3)CC2)n1C`, with -0.926%. Turning to `CN(Cc1ccsc1)C(=O)c1ccc2c(c1)NC(=O)CO2`, the cytotoxicity at 10 µM is -12.8%. As to `CCc1nc2n(n1)CC(NCCC(=O)Nc1cc(C)on1)CC2` (stereo unspecified), the cytotoxicity at 10 µM was -10%.

With `N#Cc1ccc(OCC(O)CN2CCC(c3ccn[nH]3)CC2)cc1` (stereo unspecified), the cytotoxicity at 10 µM is -3.33%. Then `COCCN1CCN(Cc2cccc(C(=O)N(C)C)c2)CC1`, with -6.79%.

For `O=C(CN1CCCC(Cn2cncn2)C1)NCCCc1ccccc1` (stereo unspecified), the cytotoxicity at 10 µM was -10.7%.

For `Cc1ccccc1-c1noc(CN2CCc3nn(C)c(=O)cc3C2)n1`, the cytotoxicity at 10 µM was -12.5%. As for `N#CCc1ccc(OCC(=O)N2CCCC(n3cccn3)C2)cc1` (stereo unspecified), the figure is -4%; as for `Cc1noc(C(C)C)c1C(=O)NCC(c1ccsc1)N(C)C` (stereo unspecified), -5.18%; as for `CCS(=O)(=O)N(C)CC(=O)Nc1ccc(Br)cn1`, -0.0481%.

Consider `Cc1cc(NC(=O)CN2CCCC2c2noc(C(C)C)n2)n(C)n1` (stereo unspecified), for which the cytotoxicity at 10 µM came to 4.64%. As for `O=C(c1cc(F)ccc1F)C1CCN(C(=O)c2ccccn2)CC1`, the figure is 2.6%.

For the compound `Cc1nc(CN2CCc3ncnc(-c4ccccc4)c3CC2)cs1`, the cytotoxicity at 10 µM was -81.1%. Then `CN(C)CCN1CCOCC12CCN(C(=O)C1CC1)CC2`, with -7.45%; and `Cc1ccc(N2CCC3(CC2)COCCN(c2nccs2)C3)nn1`, with -107%; and `CC(=O)N1CC(=O)N(c2ccccc2)CC12CCN(Cc1cccs1)C2` (stereo unspecified), with -11.1%. As for `CCO[C@H]1CN(CC2CC2)[C@@H]2CCCO[C@H]12`, the figure is -105%.

On to `CN(C)C[C@]12COC[C@H]1CN(C(=O)CCc1ccccc1)C2`, for which the cytotoxicity at 10 µM is -1.89%. `O=C(NC[C@]12COC[C@H]1CN(Cc1ccncc1)C2)c1ccno1`: the cytotoxicity at 10 µM was -72.1%. With `c1ccc(-c2ccc3nc(C4CCN(CC5CC5)CC4)nn3c2)cc1`, the cytotoxicity at 10 µM is -7.32%. Then `CN(C)CCNC(=O)[C@H]1C[C@H]2CN(C(=O)NC3CCCC3)C[C@@H]1O2`, with -4.2%.
